Measurements from different studies.
Each line is one published result; the experiments were not run side by side.
Target: SRSF protein kinase 1 (SRPK1, Homo sapiens, UniProt Q96SB4)

COc1ncccc1-c1cnn2ccc(N3CCN(C(=O)OC(C)C)CC3)nc12  remaining binding (binding, competition with immobilised ligand; 1 µM): 19%
CC(C)(C)c1cc(C=C(C#N)C#N)cc(Br)c1O  remaining activity (enzyme activity, inhibitor; 0.5 µM): 101%
Cn1cncc1[C@](O)(COc1ccc(C#N)cc1-c1ccc(OC(F)(F)F)cc1)c1ccc(C#N)cc1  remaining binding (cell-free assay, competition with immobilised ligand; 1 µM): 70%
COc1cc(Nc2ncc(F)c(Nc3ccc4c(n3)NC(=O)C(C)(C)O4)n2)cc(OC)c1OC  inhibition (binding; 10 µM): 87%
O=c1[nH]c2ccccc2n1C1CCN(Cc2ccc(-c3[nH]c4cc5ncnc5cc4nc3-c3ccccc3)cc2)CC1  remaining signal (cell-free assay; 0.5 µM): 106%
Cn1cc(-c2cc(F)cc(N3CCn4c(cc5c4CCCC5)C3=O)c2CO)cc(Nc2ccc(N3CCN(C4COC4)CC3)cn2)c1=O  inhibition (enzyme activity, inhibitor; 0.1 µM): 14%
C#Cc1n[nH]c2c(-c3cn([C@@H](C)c4ccccn4)c(=O)[nH]c3=O)cc(F)cc12  inhibition (enzyme activity, inhibitor; 0.1 µM): 3.3%
Cc1nn(C)cc1-c1nc2c(N3CCN(Cc4ccc(Cl)cc4)CC3)c(Cl)cnc2[nH]1  remaining binding (binding, competition with immobilised ligand; 1 µM): 7.8%
Cn1cc(-c2cccc(N3CCc4c(sc5c4CC(C)(C)C5)C3=O)c2CO)cc(Nc2ccncn2)c1=O  inhibition (enzyme activity, inhibitor; 1 µM): 5%
C#Cc1n[nH]c2c(-c3cn([C@@H](C)c4ccccc4)c(=O)[nH]c3=O)cc(F)cc12  inhibition (enzyme activity, inhibitor; 0.1 µM): 3.1%
